{"data": "Experimental data collected from several papers", "target": "Serine/threonine-protein kinase SIK1 (SIK1, Homo sapiens, UniProt P57059)", "note": "Protocols differ between the studies behind these lines."}
{"SMILES": "Cc1ccc(C(=O)Nc2ccc(CN3CCN(C)CC3)c(C(F)(F)F)c2)cc1C#Cc1cnc2cccnn12", "assay": "enzyme activity, inhibitor", "conditions": "23.5 nM", "measurement": "remaining activity", "value": "57%"}
{"SMILES": "CC(C)(C)c1nc(-c2cccc(NS(=O)(=O)c3c(F)cccc3F)c2F)c(-c2ccnc(N)n2)s1", "assay": "enzyme activity, inhibitor, radiometric", "conditions": "1 µM", "measurement": "remaining activity", "value": "98%"}
{"SMILES": "O=C(Nc1cnn(-c2csc(C(=O)NC3COC3)c2)c1)Nc1ccccc1Cl", "assay": "enzyme activity, inhibitor", "conditions": "5 µM", "measurement": "remaining activity", "value": "102%"}
{"SMILES": "CN(CCCC(F)(F)F)c1nccc(-c2cnn3ncccc23)n1", "assay": "binding", "conditions": "1 µM", "measurement": "remaining binding", "value": "100%"}
{"SMILES": "Cc1cnc(NC2CCOCC2)nc1-n1cnc(C(=O)NC(CN)c2cc(F)cc(Cl)c2)c1 (centres unmarked)", "assay": "enzyme activity, inhibitor, radiometric", "conditions": "1 µM", "measurement": "remaining activity", "value": "109%"}
{"SMILES": "CC(C)(C)c1nc2c(s1)c1nc(N)ncc1c1ccc(NS(=O)(=O)c3c(F)cccc3F)c(F)c12", "assay": "enzyme activity, inhibitor, radiometric", "conditions": "1 µM", "measurement": "remaining activity", "value": "90%"}
{"SMILES": "CCN1CCN(Cc2ccc(NC(=O)c3ccc(C)c(Oc4ccnc5[nH]ccc45)c3)cc2C(F)(F)F)CC1", "assay": "target engagement in cells, inhibitor, chemoproteomics", "system": "Huh-7", "conditions": "1 µM", "measurement": "inhibition", "value": "-51.3%"}
{"SMILES": "COc1cc(Cl)c(C(=O)N[C@@H](CN[C@H]2CC[C@@H](N)CC2)Cc2ccc(C#N)cc2)cc1-c1ccc(CN[C@H](C)c2ccc(C)cc2)o1", "assay": "enzyme activity, inhibitor", "conditions": "1 µM", "measurement": "remaining activity", "value": "97%"}
{"SMILES": "Cc1ccc(Nc2nccc(N(C)c3ccc4c(C)n(C)nc4c3)n2)cc1S(N)(=O)=O", "assay": "enzyme activity, inhibitor", "conditions": "0.3 µM", "measurement": "inhibition", "value": "13%"}
{"SMILES": "CC(C)(O)[C@H]1CC[C@H](Nc2ccc3ncc(-c4cccc(C(F)(F)F)c4)n3n2)CC1", "assay": "enzyme activity, inhibitor", "conditions": "1 µM", "measurement": "remaining activity", "value": "62.8%"}
{"SMILES": "Cc1cnn2ncc(-c3ccnc(N(C)C)n3)c2c1", "assay": "binding", "conditions": "1 µM", "measurement": "remaining binding", "value": "100%"}
{"SMILES": "Cc1cc(NC(=O)c2cccc3cc(-c4cccc5[nH]nc(N)c45)ccc23)ccc1F", "assay": "enzyme activity, inhibitor", "conditions": "0.1 µM", "measurement": "activity vs control", "value": "103%"}
{"SMILES": "CN(c1nccc(-c2cnn3ncccc23)n1)C1CC1", "assay": "binding", "conditions": "1 µM", "measurement": "remaining binding", "value": "100%"}
{"SMILES": "O=C(Nc1cnn(-c2csc(C(=O)NC3COC3)c2)c1)Nc1c(F)cccc1Cl", "assay": "enzyme activity, inhibitor", "conditions": "5 µM", "measurement": "remaining activity", "value": "98.3%"}
